Assay outcomes deposited in PubChem BioAssay by several laboratories.
A selection: hits, their analogues and other compounds. The true share with any hit is near 2.6%.
MC4R ag barr – human MC4R agonism via beta-arrestin. P32245. U2OS MC4R beta-arrestin complementation, luminescence; percent of melanotan II response, DMSO zero. activation, % at 8.9 µM. actives 0.98% (n = 360,000). AID 540308;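 active means activation above a per-plate cutoff, the mean activation of sample wells on that plate plus 3 SD, cut at about 8% in these data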
ABCB6 inh 2 – inhibitors of human ABC transporter ABCB6; Q9NP58; K562-ABCB6 porphyrin accumulation, flow cytometry, 1 h; active compounds read low; fluorescence ratio to DMSO, % at 10 µM; actives 0.19% (n = 360,000);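 active means fluorescence ratio to DMSO below 75%, the collection mean minus 3 SD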;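 further: signal is porphyrin accumulated inside mitochondria; 100% equals median channel fluorescence of DMSO control wells; lower ratio means ABCB6 inhibition with less porphyrin fluorescence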
Target sequence (Q9NP58 whole entry, looked up): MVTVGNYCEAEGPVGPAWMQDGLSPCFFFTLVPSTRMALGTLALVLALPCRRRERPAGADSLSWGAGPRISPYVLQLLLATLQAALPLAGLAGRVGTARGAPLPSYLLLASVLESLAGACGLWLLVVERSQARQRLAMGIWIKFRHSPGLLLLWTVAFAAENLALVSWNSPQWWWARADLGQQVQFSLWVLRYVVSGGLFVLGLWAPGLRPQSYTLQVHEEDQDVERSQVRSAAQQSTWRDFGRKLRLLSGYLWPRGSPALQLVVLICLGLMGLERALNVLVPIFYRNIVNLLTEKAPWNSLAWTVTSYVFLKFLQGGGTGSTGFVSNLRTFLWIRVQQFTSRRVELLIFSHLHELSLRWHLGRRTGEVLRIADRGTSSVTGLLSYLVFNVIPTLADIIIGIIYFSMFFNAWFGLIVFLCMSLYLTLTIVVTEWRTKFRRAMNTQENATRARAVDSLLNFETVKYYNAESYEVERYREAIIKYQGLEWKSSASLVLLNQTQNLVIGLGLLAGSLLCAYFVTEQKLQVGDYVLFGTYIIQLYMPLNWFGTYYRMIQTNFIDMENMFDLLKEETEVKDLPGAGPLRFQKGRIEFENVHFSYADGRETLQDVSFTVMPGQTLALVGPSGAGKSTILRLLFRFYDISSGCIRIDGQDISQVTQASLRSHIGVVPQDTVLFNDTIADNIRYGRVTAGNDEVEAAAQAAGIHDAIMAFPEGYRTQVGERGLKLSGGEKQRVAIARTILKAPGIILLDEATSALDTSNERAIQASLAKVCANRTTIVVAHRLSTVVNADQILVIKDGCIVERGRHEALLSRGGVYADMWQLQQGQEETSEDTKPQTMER
iPSC survival up – enhancers of human iPSC single-cell survival. actives 0.044% (n = 360,000). AID 602274. survival enhancement, % at 20 µM. hiPSC single-cell survival, ATPlite luminescence; 100% = ROCK inhibitor wells, 0% = DMSO; in the data active means survival enhancement above about 18%;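 further: cells exposed to compounds for 16 hours before the ATP read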
Granule exo inh – blocks lytic granule exocytosis; inhibition, % at 10 µM; AID 651702; TALL-104 LAMP-1 surface exposure, flow cytometry; cells stimulated with thapsigargin and PMA; actives 0.66% (n = 360,000);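 active means inhibition above about 55%, limit read from the data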
MC4R antagonist – blocks human MC4R cAMP signaling. MC4R-expressing cells, MTII-stimulated cAMP, LANCE TR-FRET. AID 540295. actives 0.48% (n = 360,000). inhibition, % at 6.5 µM. P32245;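 active means inhibition above its plate's cutoff, the mean of tested wells on that plate plus 3 SD, cut at about 29% in these data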;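 further: 0% = Melanotan II alone and 100% = Melanotan II plus saturating MCL0020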
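Test system: U2OS cells stably expressing human melanocortin 4 receptor (MC4R); also added: Melanotan II challenge; compound: 6.5 µM single dose; timing: 30-min compound preincubation, 1-h Melanotan II challenge, 1-h detection, room temperature; signal: Eu-cAMP/anti-cAMP TR-FRET, emission 671 nm; repeats: one well per compound, no replicates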
Tb MetRS inh – Trypanosoma brucei MetRS inhibition | purified T. brucei MetRS, ATP depletion, Kinase-Glo luminescence | inhibition, % at 11.9 µM | actives 0.4% (n = 360,000) | AID 624268;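 active means inhibition above a per-plate cutoff of the control wells' mean inhibition plus 3 SD, cut at about 5.5% in these data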;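 further: 0% = DMSO wells median and 100% = median of wells with control inhibitor compound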
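Assay system: T. brucei methionyl-tRNA synthetase, purified | Medium: HEPES buffer with MgCl2, KCl, DTT, spermine, BSA, pyrophosphatase | Compound: 11.9 µM single point | Incubation: 15 min enzyme-compound preincubation, 2 h reaction, 10 min detection, 25 °C | Measured by: Kinase-Glo luciferase luminescence reporting remaining unconsumed ATP | Measure: % inhibition normalized to control-well medians | Replication: Singlicate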
Tb MetRS conf – Trypanosoma brucei MetRS inhibition confirmed; T. brucei MetRS enzyme, luminescence (ATP depletion); shares compounds with Tb MetRS inh; inhibition, % at 11.9 µM; actives 93% (n = 1,400); AID 624412; in the data active means inhibition above about 7%
Jurkat cytotox – Jurkat T cell cytotoxicity for MetRS hits; shares compounds with Tb MetRS inh; Jurkat cells viability, ATP luminescence; inhibition, % at 8.3 µM; actives 12% (n = 1,400); AID 624413; in the data active means inhibition above about 15%;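 further: 0% = vehicle and 100% = reference inhibitor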
TbMetRS FP orth – inhibits T. brucei methionyl tRNA synthetase in orthogonal FP test; shares compounds with Tb MetRS inh; purified T. brucei MetRS, fluorescence polarization; inhibition, % at 11.9 µM; actives 44% (n = 1,400); in the data active means inhibition above about 17%;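 further: 0% = vehicle wells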
Starred values were filed as active, the others as inactive; . = no result shown.

SMILES	MC4R ag barr	ABCB6 inh 2	iPSC survival up	Granule exo inh	MC4R antagonist	Tb MetRS inh	Tb MetRS conf	Jurkat cytotox	TbMetRS FP orth
COC(=O)c1sc(-c2ccc(C(C)(C)C)cc2)cc1NC(=O)CCC(=O)O	3.0	105.0	-0.1	4.6	11.6	2.2	.	.	.
Cc1cccc(/C=C/c2nc3ccccc3c(=O)[nH]2)c1	0.7	103.0	-4.6	0.7	-5.1	0.4	.	.	.
COc1ccc(-c2noc(Cc3ccccc3OC)n2)cc1	5.1	97.0	1.9	-5.6	9.1	-0.2	.	.	.
CN(C)CC1CCCCC1OC(=O)/C=C/c1ccc(Cl)cc1Cl (centres undefined)	1.4	93.0	-0.6	0.9	-3.6	9.0*	19.6*	4.8	11.9
CC(C)c1ccccc1OCC(=O)N(C)CC(=O)Nc1ccc(F)cc1	-4.2	103.0	-0.5	-6.2	18.7	-0.1	.	.	.
Cc1cc(C)nc(NS(=O)(=O)c2ccc(NC(=O)Nc3ccccc3)cc2)n1	-1.8	99.0	-2.5	5.3	5.8	13.3*	15.7*	1.6	4.9
COc1ccc(NC(=O)COC(=O)CCCOc2ccc(Cl)cc2Cl)cc1	1.2	96.0	4.0	-7.5	5.1	7.0*	17.2*	-8.0	23.0*
COC(=O)c1c(NC(=O)Cc2cccs2)sc2c1CCC(C)C2 (centres undefined)	0.8	97.0	0.8	-1.0	-3.1	-0.6	.	.	.
Clc1ccc2[nH]c3c(NCCN4CCOCC4)ncnc3c2c1	-1.4	98.0	-2.9	-2.4	3.6	42.3*	62.0*	3.4	26.4*
O=C(Cn1cnc(S(=O)(=O)N2CCCC2)c1)Nc1cccc(Br)c1	-1.6	96.0	0.4	-2.4	-3.9	14.4*	36.2*	1.0	15.2
Cc1ccc(OCc2nnc(SCc3nc4ccccc4[nH]3)n2Cc2ccco2)cc1	1.1	90.0	4.6	34.5	0.1	35.4*	62.0*	13.6	34.1*
Cc1cc(C)nc(NS(=O)(=O)c2ccc(NS(=O)(=O)c3ccccc3)cc2)n1	1.1	95.0	-1.5	0.6	3.1	-0.6	.	.	.
CCn1c(C)cc2c(c1=O)C(c1ccc3c(c1)OCO3)C(C#N)=C(N)O2 (centres undefined)	-0.8	103.0	-1.7	-1.3	-4.7	22.7*	2.1	4.1	3.4
CCn1c(COc2ccc(Cl)cc2)nnc1SCc1nc2ccccc2[nH]1	-0.4	99.0	0.4	7.8	11.0	53.7*	58.4*	12.5	36.0*
O=C(NCCCCc1ccccc1)Nc1cccc(F)c1	-0.8	96.0	1.3	-16.6	3.9	10.7*	44.2*	-1.8	34.9*
O=C1N(Cc2cccc(Cl)c2)C[C@@H]2C[C@@H](c3c[nH]c4ccccc34)N3CCC[C@@]123	0.2	102.0	-0.3	0.1	6.9	5.9*	10.5*	5.2	8.1
O=C1CC(N(CCc2ccccc2)C(=S)Nc2ccccc2)C(=O)N1c1ccc(F)cc1 (centres undefined)	0.1	93.0	-0.7	5.6	5.3	22.9*	32.3*	1.2	8.8
COc1cc(C)c(NC(=O)Cc2ccsc2)cc1OC	0.5	98.0	0.4	1.7	4.9	-0.1	.	.	.
O=C1CN(C(=O)N[C@@H](Cc2ccccc2)C(=O)N[C@H](Cc2ccccc2)C(=O)O)c2ccccc2N1	0.1	101.0	2.3	-3.7	16.1	1.0	.	.	.
O=C(CSc1ccc(-c2nc3ccccc3[nH]2)cn1)Nc1ccc(S(=O)(=O)NC2CC2)cc1	1.1	93.0	1.7	-5.0	6.5	64.2*	68.8*	8.7	74.7*
CC(C)OP(=O)(OC(C)C)C(Nc1ccc([N+](=O)[O-])cc1)c1cccc([N+](=O)[O-])c1 (centres undefined)	-3.2	98.0	0.3	22.8	5.5	-0.5	.	.	.
Cc1nc(NC(=O)CSc2ccc(-c3nc4ccccc4[nH]3)cn2)sc1C	-0.1	84.0	2.4	2.0	1.1	19.3*	36.5*	11.6	11.3
O=C(CN1CCN(c2ccccc2F)CC1)c1c[nH]c2ccc(F)cc12	3.4	104.0	-1.9	1.1	3.2	10.7*	17.4*	-10.3	2.3
O=C(NCc1ccco1)c1cccc(Nc2nc3ccc(Br)cc3[nH]2)c1	4.8	98.0	-1.7	-3.6	12.4	10.4*	40.4*	7.7	31.7*
Cc1ccc(C2=NS(=O)(=O)N(C)C(C(=O)NCc3ccc(F)cc3)=C2)cc1	0.2	97.0	-0.3	4.5	-6.0	9.8*	17.1*	-3.0	11.7
SMILES	MC4R ag barr	ABCB6 inh 2	iPSC survival up	Granule exo inh	MC4R antagonist	Tb MetRS inh	Tb MetRS conf	Jurkat cytotox	TbMetRS FP orth
N#Cc1c(N2CCCC2)ccc(Br)c1Cl	3.3	104.0	0.2	-6.2	5.0	-1.1	.	.	.
CC(O)CN1C(=O)C(CC(=O)Nc2ccc(Cl)cc2)SC1=Nc1ccccc1 (centres undefined)	4.7	97.0	-1.8	-1.2	20.2	26.5*	52.6*	2.2	21.8*
CC1(Cc2ccc(F)cc2)C(=O)Nc2ccc(-c3cccnc3)cc21 (centres undefined)	-1.6	109.0	-2.5	3.6	3.3	0.5	.	.	.
O=S1(=O)C[C@@H](N2CCN(CC3CC3)CC2)[C@H](COCc2ccccc2)N1	.	90.0	0.7	-1.0	.	-0.5	.	.	.
O=C(O)C1C2CCC(O2)C1C(=O)Nc1ccc(OC(F)F)cc1 (centres undefined)	0.6	101.0	0.5	-5.0	13.7	0.3	.	.	.
O=C(CSc1nc2ccccc2o1)Nc1cc(C(F)(F)F)ccc1N1CCOCC1	-2.0	91.0	-3.7	1.2	-0.1	-0.2	.	.	.
CC12C=CC(=O)C=C1C(F)CC1C3CCC(O)(C(=O)CO)C3(C)CC(O)C12F (centres undefined)	-1.7	91.0	-1.2	1.6	11.0	-0.4	.	.	.
O=C(Cc1ccc(Nc2nc3ccc(Br)cc3[nH]2)cc1)NCCc1cccs1	-1.2	97.0	2.7	18.2	10.6	84.3*	100.0*	11.5	103.6*
CC(C)n1c(=S)[nH]c2scc(-c3cccs3)c2c1=O	-1.6	97.0	-0.6	0.1	8.9	-0.5	.	.	.
Fc1ccc2[nH]c3c(N4CCc5ccccc5C4)ncnc3c2c1	3.5	102.0	-0.3	50.7	22.0	57.9*	13.5*	49.7*	13.2
Cc1cc(NC(=O)COC(=O)CCCOc2ccc(Cl)cc2C)no1	5.9	94.0	2.5	0.4	10.0	6.5*	11.5*	-0.7	8.2
